Assay outcomes (PubChem BioAssay)
TbMetRS inhib: Trypanosoma brucei MetRS inhibition. purified T. brucei MetRS, ATP depletion, Kinase-Glo luminescence. inhibition, % at 11.9 µM. hit rate 0.4% among 360,000. AID 624268;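 active = inhibition above a per-plate cutoff of the control wells' mean inhibition plus 3 SD, cut at about 5.5% in these data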;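 also: 0% = DMSO wells median and 100% = median of wells with control inhibitor compound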
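Dosing: 11.9 µM compound single dose, 0.9% DMSO; Assay system: purified T. brucei MetRS enzyme; Measured by: Kinase-Glo luciferase luminescence reporting remaining unconsumed ATP; Schedule: 15 min plus 2 h at 25 °C.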
Efflux pump mplx: antifungal efflux pump inhibition, Nile Red retention. hit rate 0.44% among 330,000. AID 485275. S. cerevisiae Candida pump triplex. inhibition, % at 10 µM;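 active = plate passing quality check with inhibition over a set limit, or well fluorescence over plate mean plus 4 SD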;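 also: Nile Red retained in pooled yeast measured as flow cytometry median fluorescence; 0% = buffer negative control and 100% = Enniatin B positive control; higher means more Nile Red kept so more efflux inhibition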
HDAC3 inhib: inhibitors of human histone deacetylase 3; O15379; recombinant HDAC3, fluorogenic peptide/trypsin coupled, fluorescence; inhibition, % at 8.3 µM; hit rate 0.15% among 320,000; AID 2718; in the data active = inhibition above about 26%, passing the limit was not always enough
Target sequence (O15379 whole entry, looked up): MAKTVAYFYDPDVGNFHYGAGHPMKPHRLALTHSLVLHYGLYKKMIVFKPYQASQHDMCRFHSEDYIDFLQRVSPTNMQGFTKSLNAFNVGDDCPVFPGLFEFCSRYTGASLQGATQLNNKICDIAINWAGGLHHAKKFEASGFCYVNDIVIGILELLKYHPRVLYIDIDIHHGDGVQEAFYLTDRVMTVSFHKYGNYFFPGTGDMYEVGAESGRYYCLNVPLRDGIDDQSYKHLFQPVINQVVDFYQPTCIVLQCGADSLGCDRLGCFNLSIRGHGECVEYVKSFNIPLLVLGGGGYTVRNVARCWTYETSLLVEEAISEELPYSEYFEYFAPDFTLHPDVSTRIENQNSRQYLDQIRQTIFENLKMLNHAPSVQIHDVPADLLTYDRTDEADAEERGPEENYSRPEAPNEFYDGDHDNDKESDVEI
Yeast superoxide: lowers age-related superoxide in aged yeast cells; hit rate 0.18% among 330,000; superoxide response (% of plate mean), % at 10 µM; S. cerevisiae aged cells, superoxide DHE fluorescence; active compounds read low;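 active = superoxide response under a set limit, about three screen SD below normal, cut at about 65% in these data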;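 also: yeast aged for seven days with compound at 30 °C before DHE staining; 100% = average MFI of all compound-treated wells on the plate with controls excluded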
IDE inh: cellular human IDE inhibition. P14735. HEK cells, FAbetaB cleavage, fluorescence polarization. inhibition, % at 5.59 µM. hit rate 0.41% among 320,000. AID 434962;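 active = percent inhibition above the average of all tested compounds plus 3 SD, set per screening campaign, cut at about 16% in these data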;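 also: IDE supplied by intact live HEK cells; FP after avidin binding of uncleaved biotin substrate so inhibition keeps polarization high; 0% = DMSO wells and 100% = 60 µM reference IDE inhibitor Ii1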
IDE act: boosts human insulin-degrading enzyme activity in HEK cells; hit rate 0.073% among 340,000; activation, % at 5.96 µM; FAbeta-B cleavage, fluorescence polarization; 0% vehicle, 100% cell-free pure enzyme wells; P14735;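 active = activation above the mean of all tested compounds plus 3 SD, set per screening campaign, cut at about 17% in these data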
An asterisk follows results filed as active; nt = no result given. A selection: hits, their analogues and other compounds. The true share with any hit is near 1.4%.

SMILES	TbMetRS inhib	Efflux pump mplx	HDAC3 inhib	Yeast superoxide	IDE inh	IDE act
CC1=Nc2ccccc2N=C(NC(=O)CN2CCN(c3ccccc3)CC2)C1c1ccccc1 (stereo unspecified)	-0.1	-0.1	4.8	99.7	-2.5	-2.1
COc1ccc(NC(=O)Nc2cccc3c2O[C@H](CN(C)S(=O)(=O)c2cccs2)[C@@H](C)CN([C@H](C)CO)C3=O)cc1	-0.1	0.1	-0.1	88.7	0.4	-1.9
Cc1ccc(-c2nn(C(C)(C)C)c3ncnc(NS(=O)(=O)c4ccc([N+](=O)[O-])cc4)c23)cc1	0.3	-0.2	7.7	100.0	-0.8	6.9
CC(C)c1cccc(C(C)C)c1OC(=O)[C@H]1OC(c2ccc(Br)cc2)=C[C@@H]1c1ccc(Br)cc1	0.0	0.8*	15.9	96.6	3.3	-1.1
COc1ccc(/C=C2\Oc3cc(OCC(=O)N4CCC(C(=O)O)CC4)ccc3C2=O)c(OC)c1	0.8	0.1	15.1	88.6	-15.4	28.8*
CCn1c(/N=C/c2ccccc2NS(=O)(=O)c2ccc(C)cc2)nc2ccccc21	6.5*	-0.2	4.2	81.5	3.3	3.0
CCOC(=O)c1c(NC(=S)NC)sc2c1CC(C)(C)SC2	0.0	0.1	4.3	135.7	1.4	-3.7
O=C(O)CCCN1C(=O)/C(=C\c2ccco2)SC1=S	0.3	nt	nt	nt	nt	-1.0
CC(C)c1ccc(/C=C/C(=O)NC(=S)NN2CCOCC2)cc1	-0.7	0.0	10.1	66.9	nt	-28.6
Cc1ccc(N(CC(=O)Nc2cc(Cl)ccc2Oc2ccccc2)S(C)(=O)=O)cc1C	-0.5	-0.3	26.7*	98.8	-0.1	2.1
Cn1ncc([N+](=O)[O-])c1C(=O)N1CCCCCC1	-0.1	nt	nt	nt	nt	-2.9
Cc1ccc(-n2c(CNC(=O)c3cccs3)nnc2SCC(=O)NO)cc1	0.3	0.0	53.3*	87.1	5.3	-1.2
CCC(C)(C)NC(=O)C(c1ccc(OC)cc1)N(C(=O)CCC(=O)Nc1cc(C)on1)c1cccc(F)c1 (stereo unspecified)	-0.5	-0.2	10.9	118.3	-2.5	4.5
CCOC(=O)c1cn(-c2nc(-c3ccc(Cl)c(Cl)c3)cs2)c2c(F)c(N3CCOCC3)c(F)cc2c1=O	0.5	1.6*	-1.9	86.2	-3.2	1.0
O=C(N/N=C/c1coc2ccc(Cl)cc2c1=O)c1ccc(O)cc1	0.0	-0.1	96.9*	95.4	nt	-2.3
O=C(CN1C(=O)CCSc2ccccc21)Nc1ccc2c(c1)OCCO2	-1.0	0.0	-2.4	107.0	-1.1	3.5
COc1ccc(CCN2C(=O)CCC2(C)c2nnnn2-c2c(C)cccc2C)cc1OC (stereo unspecified)	-1.0	nt	nt	nt	nt	nt
O=C(c1ccccc1)N1CCN(c2ccc([N+](=O)[O-])c(NCc3cccnc3)c2)CC1	0.9	0.2	nt	111.3	-4.7	19.8*
COc1ccccc1CNC(=O)CCc1nnc2ccc(NCCCN3CCCC3=O)nn12	-0.1	-0.1	-3.0	104.1	-1.2	4.4
CCN(CCN(C)C)C(=O)C1CCN(S(=O)(=O)c2c(C)noc2/C=C/c2ccccc2F)CC1	-0.1	0.0	1.6	80.8	6.9	-0.2
COc1ccc(NC(=O)NS(=O)(=O)c2ccc(C)cc2)cn1	-1.7	-0.1	0.7	110.4	nt	30.1*
COc1cc(C2Nc3cccc4cccc(c34)N2)cc(OC)c1O	0.0	-0.1	2.0	78.5	-5.8	28.0*
Fc1ccc(C(c2nnnn2C2CCCC2)N(Cc2ccco2)CC2CCCO2)cc1 (stereo unspecified)	-0.6	0.2	8.4	92.9	1.1	0.1
Cc1csc(Nc2cccc3ccccc23)n1	-0.9	-0.1	5.5	95.5	-1.3	4.9
O=C(NC1CCCc2c1cnn2-c1cc(F)cc(F)c1)c1ccccn1 (stereo unspecified)	0.3	5.3*	-6.9	100.7	-0.8	-7.4
SMILES	TbMetRS inhib	Efflux pump mplx	HDAC3 inhib	Yeast superoxide	IDE inh	IDE act
Cc1ccccc1Nc1cc2ccccc2c(=O)[nH]1	12.7*	0.0	1.4	113.8	6.4	-3.6
Cc1ccc2c(c1)N(CC(=O)NCCc1ccccc1)C(=O)c1cccnc1O2	0.0	-0.1	-2.9	101.3	-0.4	8.3
O=C(Cn1cnc2ccccc21)Nc1cccc(S(=O)(=O)N2CCCC2)c1	35.9*	-0.1	-5.5	82.6	1.1	0.5
CC(C)(C)OC(=O)N[C@@H](Cc1ccccc1)c1nnc(S(=O)(=O)Cc2ccccc2)o1	nt	-0.1	75.5*	86.5	-0.9	nt
Cc1cccc(C)c1NC(=O)C(c1ccnc2ccccc12)N1CCN(C)CC1 (stereo unspecified)	-0.8	nt	nt	nt	nt	nt
C[C@@H]1CC[C@]2(O[C@H](CCO)C[C@H](O)[C@H]2O)O1	-0.3	-0.1	-4.8	111.3	-3.6	-1.8
CC1CN(S(=O)(=O)c2ccc(C(=O)Nc3nncs3)cc2)CC(C)O1 (stereo unspecified)	-0.3	-0.2	-3.7	87.7	1.5	25.8*
